One data set relates to Human alphaherpesvirus 1. The data set can be described thus: Antiviral activity against HSV1 infected in african green monkey Vero cells assessed as inhibition of virus-induced cytopathic effect after 3 days by crystal violet staining. Format: functional. The essentials: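 Vero cells grown 24 h in 24-well plates, then infected with 30 PFU HSV-1 together with serial sample dilutions in DMEM containing 2% FBS, adjusted to pH 7.2 with NaHCO3 and Hepes. Overlay medium held 1% methylcellulose. After 3 days, cells were fixed with formalin, stained with crystal violet, and plaques counted. The concentration giving 100% plaque reduction versus untreated infected control was read from graphic plots.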
For orientation: Protection from cytopathic effect is a common read-out in antiviral testing.

Data set [1] is described as follows: Cytotoxicity against african green monkey Vero cells after 3 days by MTT assay. The class given is cell-based. To be noted: chlorocebus sabaeus, read-out: MNCC. The procedure, abridged: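 Confluent Vero monolayers were exposed in triplicate to serial sample dilutions in DMEM with 2% FBS (pH 7.2) for 3 days. MTT was then added for 4 h and the formazan dissolved in DMSO. OD was read at 540 and 630 nm against untreated control. The maximal noncytotoxic concentration was taken as the highest concentration showing no cytotoxic effect.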

Structures are written as SMILES. The source made the active and inactive calls. The rule behind the calls is not given here. Bounds are passed on as bounds.

Turning to `CC(C)(O)[C@H]1CC=C(C(=O)OC[C@H]2O[C@@H](O)[C@H](O)[C@@H](O)[C@@H]2O)CC1` [EUCALMAIDIN A], the inhibition result in the data set on Human alphaherpesvirus 1 was “inactive”. Also, the MNTC at 72 h in data set [1] was more than 580 µM.
Turning to `Nc1nc2c(ncn2COCCO)c(=O)[nH]1` [ACYCLOVIR], the “Concentration giving 100% plaque reduction (IC100)” value in the data set on Human alphaherpesvirus 1 is given as 0.0043 mM.
Consider `CC(C)(O)[C@H]1CC=C(C(=O)OC[C@H]2O[C@@H](Oc3c(O)cc(C(=O)O)cc3O)[C@H](O)[C@@H](O)[C@@H]2O)CC1` [EUCALMAIDIN B], for which the inhibition entry in the data set on Human alphaherpesvirus 1 was “inactive”. Further, the MNTC at 72 h in data set [1] was 400 µM.
For the molecule `COc1cc([C@@H]2c3cc(O)c(OC)cc3C[C@H](CO)[C@H]2CO[C@@H]2O[C@H](CO)[C@@H](O)[C@H](O)[C@H]2O)ccc1O`, in the data set with Human alphaherpesvirus 1, the inhibition entry was “inactive”. The MNTC at 72 h in data set [1] is 380 µM.
For `Cc1cc(=O)c2c(O)cc(O[C@@H]3O[C@H](COC(=O)C4=CC[C@H](C(C)(C)O)CC4)[C@@H](O)[C@H](O)[C@H]3O)cc2o1` [CYPELLOCARPA C], in that order: “inactive” and more than 380 µM.
For `C[C@@H]1O[C@@H](Oc2c(-c3ccc(O)c(O)c3)oc3cc(O)cc(O)c3c2=O)[C@H](O)[C@H](O)[C@H]1O` [QUERCITRIN] the same measures were “inactive” and 10 µM.
On to `CC1(O)CC(=O)c2c(O)cc(O[C@@H]3O[C@H](COC(=O)C4=CC[C@H](C(C)(C)O)CC4)[C@@H](O)[C@H](O)[C@H]3O)cc2O1` (stereo partly specified) [CYPELLOCARPIN B], for which the inhibition entry with Human alphaherpesvirus 1 is “inactive”. Moreover, the MNTC at 72 h in data set [1] is 20 µM.
Turning to `O=c1c(O)c(-c2ccc(O)c(O)c2)oc2cc(O)cc(O)c12` [QUERCETIN], the “Concentration giving 100% plaque reduction (IC100)” value in the data set with Human alphaherpesvirus 1 is reported as 0.33 mM. Also, the MNTC at 72 h in data set [1] is less than 20 µM.
For the molecule `CC(C)(O)C1CC=C(C(=O)O)CC1` (racemic), the inhibition entry with Human alphaherpesvirus 1 is “inactive”. For the same molecule, the MNTC at 72 h in data set [1] was more than 1090 µM.
With `CC(C)(O)[C@H]1CC=C(C(=O)OC[C@H]2O[C@@H](Oc3cc(C(=O)O)cc(O)c3O)[C@H](O)[C@@H](O)[C@@H]2O)CC1` [CYPELLOCARPIN A], the inhibition result with Human alphaherpesvirus 1 was “inactive”. In data set [1], the MNTC at 72 h was found to be 30 µM.
On to `COc1cc(C(=O)O)cc(OC)c1O[C@@H]1O[C@H](COC(=O)C2=CC[C@H](C(C)(C)O)CC2)[C@@H](O)[C@H](O)[C@H]1O` [EUCALMAIDIN C], for which the inhibition entry in the data set with Human alphaherpesvirus 1 is “inactive”. Besides, the MNTC at 72 h in data set [1] was determined as 380 µM.

The values above are taken from ChEMBL document CHEMBL1154307, “Eucalmaidins A-E, (+)-oleuropeic acid derivatives from the fresh leaves of Eucalyptus maideni” (J Nat Prod, 2009).
